Activity and Stability data for seven compounds are collected here from ChEMBL document CHEMBL1142241, “Atropisomeric 3-(beta-hydroxyethyl)-4-arylquinolin-2-ones as Maxi-K potassium channel openers” (J Med Chem, 2007).

Data set [1] deals with Calcium-activated potassium channel subunit alpha-1 (Homo sapiens) (UniProt Q12791). The data set is described as follows: Activity at human maxi-K hSlo channel expressed in Xenopus oocytes assessed as increase in maxi k current at 20 uM relative to iberiotoxin. In kind it is cell-based. The note with it: Oocyte. An outline of the steps: (§1)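 Xenopus oocytes injected with 50 ng hSlo cRNA, recorded 2–5 days post-injection. Outward K+ currents evoked from a holding potential of -60 mV over -40 to +140 mV in 20 mV depolarizing steps. Compound applied for 5 min in at least 4–5 oocytes, then 100 nM iberiotoxin for 10 min. Values are % IbTX-sensitive current at peak effect, drug-free control = 100%.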

Data set [2] shares this target. Kind of data set: Activity at human maxi-K hSlo channel expressed in Xenopus oocytes assessed as increase in maxi k current at 5 uM relative to iberiotoxin. The format is cell-based. The conditions noted are these: Oocyte. Put shortly: as §1
For data set [3] the target is unchanged. Kind of data set: Activity at human maxi-K hSlo channel expressed in Xenopus oocytes assessed as increase in maxi k current at 10 uM relative to iberiotoxin. The conditions noted are these: Oocyte. In kind it is cell-based. An outline of the steps: as §1
Another data set concerns Serum. The data set is described as follows: Stability in human serum at 1 mM in 37 degC upto 30 hrs. The format is ADME, cell-free. The conditions noted are these: 1000 µM. An outline of the steps:
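Pooled human serum prewarmed 5 min at 37 °C; test agent added from 0.1 M DMSO stock to final 1 mM in serum with 1% DMSO, held at 37 °C. Racemization followed by supercritical fluid chromatography on a chiral column over 30 h.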

Several values for one entry are separate records, joined by “and”; a condition that tells them apart may be missing. Equal entries are not always repeated.

Calcium-activated potassium channel subunit alpha-1 (Homo sapiens), sequence (Q12791 whole entry): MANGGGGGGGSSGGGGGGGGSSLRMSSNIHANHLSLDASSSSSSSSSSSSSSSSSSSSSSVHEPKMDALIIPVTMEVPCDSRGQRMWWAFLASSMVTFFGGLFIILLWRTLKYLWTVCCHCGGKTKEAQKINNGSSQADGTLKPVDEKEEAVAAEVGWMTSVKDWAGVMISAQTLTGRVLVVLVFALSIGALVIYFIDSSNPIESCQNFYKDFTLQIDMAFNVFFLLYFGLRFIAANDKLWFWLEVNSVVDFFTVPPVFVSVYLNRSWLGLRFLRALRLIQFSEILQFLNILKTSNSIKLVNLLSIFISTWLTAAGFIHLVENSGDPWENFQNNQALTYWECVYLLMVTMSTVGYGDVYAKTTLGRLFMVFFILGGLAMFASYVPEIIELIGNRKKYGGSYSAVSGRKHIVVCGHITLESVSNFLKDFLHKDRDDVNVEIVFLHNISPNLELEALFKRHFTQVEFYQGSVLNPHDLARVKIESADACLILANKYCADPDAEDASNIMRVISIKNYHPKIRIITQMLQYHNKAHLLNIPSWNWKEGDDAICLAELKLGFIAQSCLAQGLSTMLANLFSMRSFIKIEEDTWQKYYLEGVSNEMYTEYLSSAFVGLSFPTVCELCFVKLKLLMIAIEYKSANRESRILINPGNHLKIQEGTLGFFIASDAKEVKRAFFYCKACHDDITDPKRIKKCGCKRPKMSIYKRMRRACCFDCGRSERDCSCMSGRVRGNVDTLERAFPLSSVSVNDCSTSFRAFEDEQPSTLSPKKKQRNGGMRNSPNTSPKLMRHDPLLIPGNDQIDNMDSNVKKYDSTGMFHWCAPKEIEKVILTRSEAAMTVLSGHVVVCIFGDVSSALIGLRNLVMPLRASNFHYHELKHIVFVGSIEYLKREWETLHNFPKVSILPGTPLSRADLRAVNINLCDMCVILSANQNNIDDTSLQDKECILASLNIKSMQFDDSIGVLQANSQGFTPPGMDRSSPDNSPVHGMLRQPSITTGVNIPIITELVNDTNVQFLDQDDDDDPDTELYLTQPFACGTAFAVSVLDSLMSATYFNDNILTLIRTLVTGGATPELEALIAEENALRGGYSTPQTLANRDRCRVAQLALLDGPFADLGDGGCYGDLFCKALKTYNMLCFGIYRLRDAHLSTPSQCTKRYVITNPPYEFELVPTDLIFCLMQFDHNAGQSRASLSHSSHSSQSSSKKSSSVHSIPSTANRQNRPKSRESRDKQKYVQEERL

With `Cn1c(=O)c(CCO)c(-c2cc(Cl)cc(CCCO)c2O)c2cc(C(F)(F)F)ccc21`, in data set [1], the Activity was 164%.
Take `Cn1c(=O)c(CCO)c(-c2cc(Cl)cc(CC(O)CO)c2O)c2cc(C(F)(F)F)ccc21` (stereo not given): the Activity in data set [1] is 112%.
In the case of `CC(C)Cc1cc(Cl)cc(-c2c(CCO)c(=O)n(C)c3ccc(C(F)(F)F)cc23)c1O`, the Activity in data set [2] amounted to 96.5%.
On to `O=c1[nH]c2ccc(C(F)(F)F)cc2c(-c2cc(Cl)ccc2O)c1CCO` [BMS-223131], for which the Activity is 214% and 292% and 259% in data set [3]; 253% in data set [1]. Further, the Stability result in the data set with Serum was “Stable”.
With `Cn1c(=O)c(CCO)c(-c2cc(Cl)ccc2O)c2cc(C(F)(F)F)ccc21`, the Activity was 361% and 184% and 257% in data set [3]; 296% in data set [1].
For the compound `C=C(C)Cc1cc(Cl)cc(-c2c(CCO)c(=O)n(C)c3ccc(C(F)(F)F)cc23)c1O`, in data set [3], the Activity was 114%.
Take `CCCc1cc(Cl)cc(-c2c(CCO)c(=O)n(C)c3ccc(C(F)(F)F)cc23)c1O`: the Activity in data set [3] came to 127%.
